Tests used:
Assay type in all cases: functional, cell-based
[1] = Cytotoxicity against human KB3-1 cells after 72 hrs by MTT assay; conditions: KB 3-1, 72 h
Method in brief: (§1)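 Cells grown in RPMI-1640 with 10% FBS, 2 mM L-glutamine and gentamicin; seeded at 1 × 10⁴ cells/well and left to attach overnight at 37 °C, 5% CO₂. Compounds were dissolved in DMSO, diluted into FBS-free medium and tested at 5 × 10⁻⁵, 10⁻⁵, 10⁻⁶ and 10⁻⁷ M for 72 h. MTT was added for 3 h, formazan dissolved in DMSO and read at 590 nm. Triplicates; IC50 derived graphically from % viability loss versus untreated controls.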

A549 = experiment: Cytotoxicity against human A549 cells after 72 hrs by MTT assay; conditions: A549, 72 h
Method in brief: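 Compounds were dissolved in DMSO, diluted into FBS-free medium and tested at 5 × 10⁻⁵, 10⁻⁵, 10⁻⁶ and 10⁻⁷ M for 72 h. MTT was added for 3 h, formazan dissolved in DMSO and read at 590 nm. Triplicates; IC50 derived graphically from % viability loss versus untreated controls.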

[2] = Cytotoxicity against human Caov3 cells after 72 hrs by MTT assay; conditions: Caov-3, 72 h; method in brief: as §1
[3] = Cytotoxicity against human multi drug resistant subclone KB 8.5 cells after 72 hrs by MTT assay; method in brief: as §1

## CCOP(=O)(CCN1C/C(=C\c2cccnc2)C(=O)/C(=C/c2cccnc2)C1)OCC
[1]
  IC50: > 40 µM
A549
  IC50: > 40 µM
[2]
  IC50: > 40 µM
[3]
  IC50: > 40 µM

## CCOP(=O)(OCC)N1C/C(=C\c2cccnc2)C(=O)/C(=C/c2cccnc2)C1
[1]
  IC50: 5 µM
A549
  IC50: 10.4 µM
[2]
  IC50: 8.1 µM
[3]
  IC50: 5.3 µM

## O=C1/C(=C/c2cccnc2)CNC/C1=C\c1cccnc1
[1]
  IC50: 24.4 µM
A549
  IC50: 11.1 µM
[2]
  IC50: 9.2 µM
[3]
  IC50: 30 µM

## O=C1/C(=C/c2ccncc2)CNC/C1=C\c1ccncc1
[1]
  IC50: 5 µM
A549
  IC50: 10.3 µM
[2]
  IC50: 6 µM
[3]
  IC50: 8.5 µM

## CN1C/C(=C\c2ccncc2)C(=O)/C(=C/c2ccncc2)C1
[1]
  IC50: 3 µM
A549
  IC50: 4.2 µM
[2]
  IC50: 5.1 µM
[3]
  IC50: 7.4 µM

## CN1C/C(=C\c2cccnc2)C(=O)/C(=C/c2cccnc2)C1
[1]
  IC50: 20.2 µM
A549
  IC50: > 20 µM
[2]
  IC50: > 20 µM
[3]
  IC50: 40.4 µM

## CCOP(=O)(OCC)N1C/C(=C\c2ccncc2)C(=O)/C(=C/c2ccncc2)C1
[1]
  IC50: 2.1 µM
A549
  IC50: 8.2 µM
[2]
  IC50: 4.3 µM
[3]
  IC50: 5.1 µM

## N[C@@H](Cc1ccc(N(CCCl)CCCl)cc1)C(=O)O
[2]
  IC50: 50 µM

## CCOP(=O)(CCCCN1C/C(=C\c2cccnc2)C(=O)/C(=C/c2cccnc2)C1)OCC
[1]
  IC50: 6.1 µM
A549
  IC50: 15.4 µM
[2]
  IC50: 6.2 µM
[3]
  IC50: 9.5 µM

## COc1cccc2c1C(=O)c1c(O)c3c(c(O)c1C2=O)C[C@@](O)(C(=O)CO)C[C@@H]3O[C@H]1C[C@H](N)[C@H](O)[C@H](C)O1 [DOXORUBICIN]
[3]
  IC50: 3.3 µM

Source: ChEMBL document CHEMBL1629420, “Structure-cytotoxicity relationship in a series of N-phosphorus substituted E,E-3,5-bis(3-pyridinylmethylene)- and E,E-3,5-bis(4-pyridinylmethylene)piperid-4-ones” (Eur J Med Chem, 2010)
